This is a sample that favours compounds with a hit; in the whole collection about 2.5% have one here.
SENP8 block-1 – inhibitors of human SENP8 protease | Q96LD8 | purified SENP8, Z-RLRGG-aminoluciferin cleavage, luminescence | inhibition, % at 10 µM | 330,000 tested, 1.2% active | AID 2540; in the data active = inhibition above about 50%
Target sequence (Q96LD8 whole entry, looked up): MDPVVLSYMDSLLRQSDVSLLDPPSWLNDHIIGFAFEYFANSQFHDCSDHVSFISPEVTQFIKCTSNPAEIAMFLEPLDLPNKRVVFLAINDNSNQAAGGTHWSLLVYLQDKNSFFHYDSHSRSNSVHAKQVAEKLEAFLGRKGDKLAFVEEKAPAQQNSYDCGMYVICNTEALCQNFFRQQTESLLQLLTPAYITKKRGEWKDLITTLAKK
SENP1 inh – SENP1 (human) catalytic domain inhibition; recombinant SENP1 catalytic domain, CyPet-SUMO1-YPet FRET cleavage; inhibition, % at 10 µM; AID 624204; Q9P0U3; 360,000 tested, 0.21% active;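 active = inhibition at least 30% at 10 µM, raw YFP signal under a set limit, fluorescence ratio 0.5 to 1.5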;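 note: 0% = enzyme with DMSO and 100% = no enzyme wells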
Target sequence (Q9P0U3 419-644 limits assumed): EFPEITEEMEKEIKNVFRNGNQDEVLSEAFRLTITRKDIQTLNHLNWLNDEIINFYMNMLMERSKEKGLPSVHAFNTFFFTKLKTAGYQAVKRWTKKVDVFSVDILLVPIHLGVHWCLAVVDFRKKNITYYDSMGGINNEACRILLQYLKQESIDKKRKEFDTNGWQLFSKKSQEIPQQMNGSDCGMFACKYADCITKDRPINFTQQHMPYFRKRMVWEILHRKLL
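Assay system – human recombinant His6-tagged SENP1 catalytic domain enzyme · Input – SENP1 enzyme, 20 pM final · Buffer or medium – Tris pH 8 buffer plus EDTA, NaCl, BME, BSA, NP40, catalase · Schedule – 50 min reaction at room temperature · Technique – FRET read of cyan and yellow fluorescence · Control set – no-enzyme wells low, DMSO-plus-enzyme wells high control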
SENP6 block – blocks the human protease SENP6. 330,000 tested, 1.8% active. inhibition, % at 10 µM. Q9GZR1. Recombinant SENP6 catalytic domain, aminoluciferin luminescence;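 active = inhibition above about 50% at the single tested dose, limit read from the data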;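 note: plate controls were DMSO wells with enzyme for no effect and DMSO wells lacking enzyme for full effect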
SENP7 inh – blocks the human protease SENP7. 330,000 tested, 1.5% active. Q9BQF6. inhibition, % at 5 µM. recombinant SENP7, Z-RLRGG-aminoluciferin luminescence, 40 min. AID 434973;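 active = inhibition above about 50% at the single test dose, limit read from the data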;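 note: plate controls were DMSO with enzyme for no effect and no enzyme buffer wells for full effect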
SENP8 block-2 – blocks human SENP8 cleavage of Nedd8 substrate | Q96LD8 | recombinant SENP8, Nedd8 substrate fluorescence | inhibition, % at 20 µM | 360,000 tested, 0.64% active; in the data active = inhibition mostly above about 40%, no sharp cut-off; inactive = mostly below about 27%
SENP8 conf – confirmation of human SENP8 protease inhibitors; AID 488912; 6,200 tested, 40% active; shares compounds with SENP7 inh; inhibition, % at 12.5 µM; Recombinant SENP8, Z-RLRGG-aminoluciferin luminescence, 60 min;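 active = mean inhibition across replicates above about 50%, limit read from the data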
SENP6 confirm – confirmation of human SENP6 protease inhibitors. shares compounds with SENP7 inh. recombinant SENP6, Z-RLRGG-aminoluciferin luminescence. inhibition, % at 12.5 µM. 6,200 tested, 58% active. AID 488915
SENP7 conf – human SENP7 inhibition, confirmed | shares compounds with SENP7 inh | recombinant SENP7, Z-RLRGG-aminoluciferin luminescence, 40 min | inhibition, % at 12.5 µM | 6,200 tested, 69% active
Casp3 select – caspase-3 inhibition (SENP selectivity assay); shares compounds with SENP7 inh; purified caspase-3, Z-DEVD-aminoluciferin luminescence, 60 min; inhibition, % at 12.5 µM; 6,200 tested, 60% active; AID 488918;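 active = mean inhibition above about 50%, limit read from the data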;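 note: plate controls were enzyme with DMSO for no effect and wells without caspase-3 for full effect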
Target sequence (P42574 28-227 limits assumed): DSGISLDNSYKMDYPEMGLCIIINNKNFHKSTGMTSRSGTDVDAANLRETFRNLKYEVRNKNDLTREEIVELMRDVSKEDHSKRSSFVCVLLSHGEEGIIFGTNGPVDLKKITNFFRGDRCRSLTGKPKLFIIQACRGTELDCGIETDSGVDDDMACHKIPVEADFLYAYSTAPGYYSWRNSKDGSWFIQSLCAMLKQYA
Luc interf – luminescence interference (SENP counter-screen). 6,200 tested, 39% active. shares compounds with SENP7 inh. Pre-incubated SENP8/Z-RLRGG-aminoluciferin, luciferase luminescence interference. inhibition, % at 12.5 µM;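 active = mean inhibition above about 50% when retested at one dose, limit read from the data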;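 note: plate controls were DMSO wells with completed reaction for no effect and substrate without enzyme for full effect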
* hit, by the source's call.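 Rule for the calls, unless noted: active = mean inhibition above about 50% in the one-dose retest (limit read from the data); inactive = the rest.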

What do the screens show for `O=C(O)c1ccccc1-c1ccccc1C(=O)Nc1ccc(-c2nc3cc(Cl)ccc3o2)cc1`?
SENP8 block-1: 20; SENP1 inh: -1; SENP6 block: 25; SENP7 inh: 13; SENP8 block-2: -396

Results for N#Cc1cccc(NC(=O)c2cc(C3CCCCN3C(=O)CCCc3ccccc3)on2)c1 (centres undefined) ?
SENP1 inh: 1; SENP8 block-2: 18

Results for N/C(=N\OC(=O)C1CCCCC1)c1cccc(Br)c1 ?
SENP8 block-1: 27; SENP1 inh: 1; SENP6 block: 69*; SENP7 inh: 48; SENP8 block-2: 11; SENP8 conf: 45; SENP6 confirm: 46; SENP7 conf: 80*; Casp3 select: 69*; Luc interf: 51*

How did CC1(C)CC(=O)C=C(c2ccc(-c3cccc(C(N)=O)c3)cc2)C1=O do in these assays?
SENP1 inh: 2; SENP8 block-2: 14

How did c1ccc(C2=Nc3ccccc3OC2)cc1 do in these assays?
SENP8 block-1: -9; SENP1 inh: 24; SENP6 block: -21; SENP7 inh: -10; SENP8 block-2: -108

What do the screens show for `O=C(CSCc1ccc(F)cc1)Nc1ccccc1`?
SENP8 block-1: 3; SENP1 inh: 0; SENP6 block: -4; SENP7 inh: 65*; SENP8 block-2: 4; SENP8 conf: 7; SENP6 confirm: 6; SENP7 conf: 0; Casp3 select: -3; Luc interf: -2

Results for CCOC(=O)c1ccc(N/C=C/C(=O)c2ccc(OC)c(OC)c2)cc1 ?
SENP8 block-1: -3; SENP1 inh: -52; SENP6 block: -18; SENP7 inh: -6; SENP8 block-2: -342

What do the screens show for `CC(=O)Nc1ccc2oc(-c3cc(F)c(F)cc3Cl)nc2c1`?
SENP8 block-1: 40; SENP1 inh: -1; SENP6 block: -5; SENP7 inh: 67*; SENP8 block-2: -291; SENP8 conf: 21; SENP6 confirm: 21; SENP7 conf: 10; Casp3 select: 39; Luc interf: 25

What do the screens show for `O=C(O)c1ccc(OCc2ccc(C(=O)O)o2)cc1`?
SENP8 block-1: 84*; SENP1 inh: 0; SENP6 block: 88*; SENP7 inh: 92*; SENP8 block-2: 24; SENP8 conf: 87*; SENP6 confirm: 88*; SENP7 conf: 99*; Casp3 select: 55*; Luc interf: 71*

Results for Cc1cc(C)n(C)c(=O)c1C#N ?
SENP8 block-1: 5; SENP1 inh: 2; SENP6 block: -6; SENP7 inh: 11; SENP8 block-2: -22

What do the screens show for `Cc1ccc(/C=C2\SC(=S)N(CCC(=O)NNC(=O)c3ccccc3O)C2=O)cc1`?
SENP8 block-1: 4; SENP1 inh: 4; SENP6 block: -12; SENP7 inh: -1; SENP8 block-2: 26

Results for CCOC(=O)c1c(C)oc2ccc(NS(=O)(=O)c3cccs3)cc12 ?
SENP8 block-1: 8; SENP1 inh: 0; SENP6 block: -11; SENP7 inh: 77*; SENP8 block-2: 6; SENP8 conf: -10; SENP6 confirm: -2; SENP7 conf: -1; Casp3 select: 0; Luc interf: -5

How did Cc1ccc(-c2nc(N/N=C/c3ccncc3)c3ccccc3n2)cc1 do in these assays?
SENP8 block-1: 89*; SENP1 inh: -2; SENP6 block: 88*; SENP7 inh: 89*; SENP8 block-2: -68; SENP8 conf: 12; SENP6 confirm: 16; SENP7 conf: 18; Casp3 select: 37; Luc interf: 3

What do the screens show for `Cc1ccc(S(=O)(=O)N(C)c2ccc3c(ncn3C)c2[N+](=O)[O-])cc1`?
SENP8 block-1: -7; SENP1 inh: 2; SENP6 block: -1; SENP7 inh: -21; SENP8 block-2: 12

What do the screens show for `CCOc1ccccc1NC(=O)Nc1ccc2c(c1)CCC2`?
SENP8 block-1: 47; SENP1 inh: 2; SENP6 block: 69*; SENP7 inh: 53*; SENP8 block-2: 11; SENP8 conf: 53*; SENP6 confirm: 68*; SENP7 conf: 87*; Casp3 select: 36; Luc interf: 48

What do the screens show for `CCN(CC)S(=O)(=O)c1ccc(C)c(C(=O)Oc2cccc(-c3cnc4ccccc4n3)c2)c1`?
SENP8 block-1: -10; SENP1 inh: 3; SENP6 block: 0; SENP7 inh: 1; SENP8 block-2: 1

Results for CCNC(=S)N/N=C/c1ccc(C(=O)O)cc1 ?
SENP8 block-1: 13; SENP1 inh: 1; SENP6 block: 16; SENP7 inh: 44; SENP8 block-2: 9

How did O=C(O)Cn1nncc1-c1ccc(C(F)(F)F)cc1 do in these assays?
SENP1 inh: 1; SENP8 block-2: 21

How did CC1CCN(c2ccc(-c3cccs3)nn2)CC1 do in these assays?
SENP8 block-1: 94*; SENP1 inh: 1; SENP6 block: 99*; SENP7 inh: 96*; SENP8 block-2: -32; SENP8 conf: 64*; SENP6 confirm: 96*; SENP7 conf: 102*; Casp3 select: 94*; Luc interf: 43

What do the screens show for `COc1ccc2cc(C(c3nnnn3C(C)(C)C)N3CCc4ccccc4C3)c(=O)[nH]c2c1` (centres undefined)?
SENP8 block-1: 18; SENP6 block: 38; SENP7 inh: 29

What do the screens show for `[O-]/C(=C(\C(=S)Nc1cccc2ccccc12)[n+]1ccccc1)c1cccs1`?
SENP8 block-1: 12; SENP1 inh: -73; SENP6 block: 56*; SENP7 inh: 23; SENP8 block-2: -362; SENP8 conf: 7; SENP6 confirm: 12; SENP7 conf: -6; Casp3 select: 4; Luc interf: -2

Results for CC(C)(C)NC(=O)N1CCn2cccc2C1c1ccccc1F (centres undefined) ?
SENP8 block-1: 4; SENP1 inh: -5; SENP6 block: -24; SENP7 inh: 97*; SENP8 block-2: -1; SENP8 conf: 1; SENP6 confirm: 8; SENP7 conf: 8; Casp3 select: 8; Luc interf: 6

How did O=C(Nc1ccc(Cl)c(Cl)c1)Nc1ccccc1O do in these assays?
SENP8 block-1: 98*; SENP1 inh: 3; SENP6 block: -3; SENP7 inh: 97*; SENP8 block-2: 5; SENP8 conf: 98*; SENP6 confirm: 100*; SENP7 conf: 104*; Casp3 select: 90*; Luc interf: 98*
